Assay results as given in ChEMBL document CHEMBL4257465, “Strigolactones: a plant phytohormone as novel anti-inflammatory agents” (Medchemcomm, 2018).

Key:
RAW264.7 [1] = experiment: Antiinflammatory activity in mouse RAW264.7 cells assessed as inhibition of LPS-induced NO production pretreated for 2 hrs followed by LPS stimulation measured after 24 hrs by Griess assay; assay type: functional, cell-based
In short: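 RAW264.7 murine macrophages (DMEM, 10% serum, 37 °C, 5% CO2) seeded at 5 × 10^4 cells/well and cultured 18 h. Compounds tested at 1–100 μM (DMSO 0.1% v/v), with LPS (E. coli 0127:B8) at 100 ng mL−1. Supernatant nitrite read with Griess reagent (10 min, room temperature, OD540).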

RAW264.7 [2] = experiment: Antiinflammatory activity in LPS-induced mouse RAW264.7 cells assessed as TNFalpha levels at 10 uM pretreated for 2 hrs followed by LPS stimulation and measured after 24 hrs by ELISA (reference value: 9653.7 +/- 377.3 pg/ml); assay type: functional
In short: (§1)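 RAW264.7 murine macrophages (DMEM, 10% serum, 37 °C, 5% CO2) seeded at 5 × 10^5 cells per well, pretreated 2 h with compound at 10, 5, 2.5 or 1.25 μM (DMSO 0.1% v/v), then LPS (E. coli 0127:B8) 100 ng mL−1 added. Supernatant TNF-α or IL-6 read by mouse ELISA kit after 6, 12 and 24 h. Mean ± SD, n = 3, three independent experiments.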

RAW264.7 [3] = experiment: Antiinflammatory activity in LPS-induced mouse RAW264.7 cells assessed as TNFalpha levels at 10 uM pretreated for 2 hrs followed by LPS stimulation and measured after 12 hrs by ELISA (reference value: 5313.7 +/- 420.9 pg/ml); assay type: functional; in short: as §1
RAW264.7 [4] = experiment: Antiinflammatory activity in LPS-induced mouse RAW264.7 cells assessed as TNFalpha levels at 5 uM pretreated for 2 hrs followed by LPS stimulation and measured after 6 hrs by ELISA (reference value: 4377.1 +/- 318.6 pg/ml); assay type: functional; in short: as §1
RAW264.7 [5] = experiment: Antiinflammatory activity in LPS-induced mouse RAW264.7 cells assessed as IL-6 levels at 5 uM pretreated for 2 hrs followed by LPS stimulation and measured after 24 hrs by ELISA (reference value: 1966.6 +/- 102.3 pg/ml); assay type: functional; in short: as §1
RAW264.7 [6] = experiment: Antiinflammatory activity in LPS-induced mouse RAW264.7 cells assessed as IL-6 levels at 2.5 uM pretreated for 2 hrs followed by LPS stimulation and measured after 6 hrs by ELISA (reference value: 472.3 +/- 25.8 pg/ml); assay type: functional; in short: as §1
RAW264.7 [7] = experiment: Antiinflammatory activity in LPS-induced mouse RAW264.7 cells assessed as IL-6 levels at 1.25 uM pretreated for 2 hrs followed by LPS stimulation and measured after 6 hrs by ELISA (reference value: 472.3 +/- 25.8 pg/ml); assay type: functional; in short: as §1
RAW264.7 [8] = experiment: Antiinflammatory activity in LPS-induced mouse RAW264.7 cells assessed as IL-6 levels at 2.5 uM pretreated for 2 hrs followed by LPS stimulation and measured after 24 hrs by ELISA (reference value: 1966.6 +/- 102.3 pg/ml); assay type: functional; in short: as §1
RAW264.7 [9] = experiment: Antiinflammatory activity in LPS-induced mouse RAW264.7 cells assessed as IL-6 levels at 10 uM pretreated for 2 hrs followed by LPS stimulation and measured after 6 hrs by ELISA (reference value: 472.3 +/- 25.8 pg/ml); assay type: functional; in short: as §1
RAW264.7 [10] = experiment: Antiinflammatory activity in LPS-induced mouse RAW264.7 cells assessed as IL-6 levels at 5 uM pretreated for 2 hrs followed by LPS stimulation and measured after 6 hrs by ELISA (reference value: 472.3 +/- 25.8 pg/ml); assay type: functional; in short: as §1
RAW264.7 [11] = experiment: Antiinflammatory activity in LPS-induced mouse RAW264.7 cells assessed as TNFalpha levels at 2.5 uM pretreated for 2 hrs followed by LPS stimulation and measured after 24 hrs by ELISA (reference value: 9653.7 +/- 377.3 pg/ml); assay type: functional; in short: as §1
RAW264.7 [12] = experiment: Antiinflammatory activity in LPS-induced mouse RAW264.7 cells assessed as TNFalpha levels at 10 uM pretreated for 2 hrs followed by LPS stimulation and measured after 6 hrs by ELISA (reference value: 4377.1 +/- 318.6 pg/ml); assay type: functional; in short: as §1
RAW264.7 [13] = experiment: Antiinflammatory activity in LPS-induced mouse RAW264.7 cells assessed as TNFalpha levels at 2.5 uM pretreated for 2 hrs followed by LPS stimulation and measured after 6 hrs by ELISA (reference value: 4377.1 +/- 318.6 pg/ml); assay type: functional; in short: as §1
RAW264.7 [14] = experiment: Antiinflammatory activity in LPS-induced mouse RAW264.7 cells assessed as IL-6 levels at 5 uM pretreated for 2 hrs followed by LPS stimulation and measured after 12 hrs by ELISA (reference value: 1394 +/- 62.6 pg/ml); assay type: functional; in short: as §1
RAW264.7 [15] = experiment: Antiinflammatory activity in LPS-induced mouse RAW264.7 cells assessed as IL-6 levels at 10 uM pretreated for 2 hrs followed by LPS stimulation and measured after 12 hrs by ELISA (reference value: 1394 +/- 62.6 pg/ml); assay type: functional; in short: as §1
RAW264.7 [16] = experiment: Antiinflammatory activity in LPS-induced mouse RAW264.7 cells assessed as IL-6 levels at 2.5 uM pretreated for 2 hrs followed by LPS stimulation and measured after 12 hrs by ELISA (reference value: 1394 +/- 62.6 pg/ml); assay type: functional; in short: as §1
[17] = Cytotoxicity against mouse RAW264.7 cells assessed as cell viability at 10 uM after 48 hrs by MTT assay (reference value: 100%); assay type: cell-based; details: read-out: Activity
In short: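 RAW264.7 cells seeded at 4 × 10^3 per well, cultured overnight, exposed to compound (DMSO 0.1% v/v) for 48 h. MTT 0.5 mg mL−1 added for 4 h at 37 °C, formazan dissolved in DMSO, OD570 read. Viability relative to medium-only cells set as 100%. Mean ± SD (n = 5), three independent experiments.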

RAW264.7 [18] = experiment: Antiinflammatory activity in LPS-induced mouse RAW264.7 cells assessed as IL-6 levels at 1.25 uM pretreated for 2 hrs followed by LPS stimulation and measured after 24 hrs by ELISA (reference value: 1966.6 +/- 102.3 pg/ml); assay type: functional; in short: as §1
RAW264.7 [19] = experiment: Antiinflammatory activity in LPS-induced mouse RAW264.7 cells assessed as TNFalpha levels at 1.25 uM pretreated for 2 hrs followed by LPS stimulation and measured after 6 hrs by ELISA (reference value: 4377.1 +/- 318.6 pg/ml); assay type: functional; in short: as §1
RAW264.7 [20] = experiment: Antiinflammatory activity in LPS-induced mouse RAW264.7 cells assessed as TNFalpha levels at 5 uM pretreated for 2 hrs followed by LPS stimulation and measured after 24 hrs by ELISA (reference value: 9653.7 +/- 377.3 pg/ml); assay type: functional; in short: as §1
RAW264.7 [21] = experiment: Antiinflammatory activity in LPS-induced mouse RAW264.7 cells assessed as TNFalpha levels at 1.25 uM pretreated for 2 hrs followed by LPS stimulation and measured after 24 hrs by ELISA (reference value: 9653.7 +/- 377.3 pg/ml); assay type: functional; in short: as §1
RAW264.7 [22] = experiment: Antiinflammatory activity in LPS-induced mouse RAW264.7 cells assessed as IL-6 levels at 10 uM pretreated for 2 hrs followed by LPS stimulation and measured after 24 hrs by ELISA (reference value: 1966.6 +/- 102.3 pg/ml); assay type: functional; in short: as §1
RAW264.7 [23] = experiment: Antiinflammatory activity in LPS-induced mouse RAW264.7 cells assessed as IL-6 levels at 1.25 uM pretreated for 2 hrs followed by LPS stimulation and measured after 12 hrs by ELISA (reference value: 1394 +/- 62.6 pg/ml); assay type: functional; in short: as §1
RAW264.7 [24] = experiment: Antiinflammatory activity in LPS-induced mouse RAW264.7 cells assessed as TNFalpha levels at 5 uM pretreated for 2 hrs followed by LPS stimulation and measured after 12 hrs by ELISA (reference value: 5313.7 +/- 420.9 pg/ml); assay type: functional; in short: as §1

`CC1=C[C@@H](O/C=C2/C(=O)O[C@@H]3c4ccccc4C[C@H]23)OC1=O` gave an IC50 (RAW264.7 [1]) of 6.62 µM.

In the case of `CC1=C[C@H](O/C=C2/C(=O)O[C@H]3c4ccccc4C[C@@H]23)OC1=O`, the IC50 (RAW264.7 [1]) is reported as 6.34 µM.

`CC1C[C@H](O/C=C2/C(=O)OC3c4ccccc4CC23)OC1=O` (some centres undefined) gave an IC50 (RAW264.7 [1]) of 42.1 µM.

In the case of `CC1=C[C@H](O/C=C2/C(=O)OC3c4ccccc4CC23)OC1=O` (some centres undefined), the IC50 (RAW264.7 [1]) is reported as 4.06 µM.

In the case of `CC1=C[C@@H](O/C=C2/C(=O)OC3c4ccccc4CC23)OC1=O` (some centres undefined), the IC50 (RAW264.7 [1]) is reported as 4.32 µM.

With `CC1C[C@@H](O/C=C2/C(=O)O[C@H]3c4ccccc4C[C@@H]23)OC1=O` (some centres undefined) the IC50 (RAW264.7 [1]) was 35.4 µM.

`C[C@@H]1C[C@H]2[C@@H]3CCC4=CC(=O)C=C[C@]4(C)[C@@]3(F)[C@@H](O)C[C@]2(C)[C@@]1(O)C(=O)CO` [DEXAMETHASONE] gave an Activity (RAW264.7 [2]) of 6458.3 pg/mL, an Activity (RAW264.7 [3]) of 3393.5 pg/mL and an Activity (RAW264.7 [4]) of 3219.4 pg/mL. For the same molecule, the Activity (RAW264.7 [5]) was 1336.5 pg/mL, the IC50 (RAW264.7 [1]) was 2.66 µM and the Activity (RAW264.7 [6]) was 393.4 pg/mL. The Activity (RAW264.7 [7]) was 422.7 pg/mL, the Activity (RAW264.7 [8]) was 1594.9 pg/mL and the Activity (RAW264.7 [9]) was 269.5 pg/mL. For the same molecule, the Activity (RAW264.7 [10]) was 332.8 pg/mL, the Activity (RAW264.7 [11]) was 8187.9 pg/mL and the Activity (RAW264.7 [12]) was 2655 pg/mL. For the same molecule, the Activity (RAW264.7 [13]) was 3671.8 pg/mL, the Activity (RAW264.7 [14]) was 927.7 pg/mL and the Activity (RAW264.7 [15]) was 791 pg/mL. The Activity (RAW264.7 [16]) was 1120.3 pg/mL, the viability at 48 h, 10 µM [17] was 100% and the Activity (RAW264.7 [18]) was 1770.4 pg/mL. The Activity (RAW264.7 [19]) was 4056.3 pg/mL, the Activity (RAW264.7 [20]) was 7533.7 pg/mL and the Activity (RAW264.7 [21]) was 8748.1 pg/mL. It also gave an Activity (RAW264.7 [22]) of 924.1 pg/mL, an Activity (RAW264.7 [23]) of 1240.5 pg/mL and an Activity (RAW264.7 [24]) of 4063.6 pg/mL.

Work on `CC1C[C@@H](O/C=C2/C(=O)OC3c4ccccc4CC23)OC1=O` (some centres undefined) yielded an IC50 (RAW264.7 [1]) of 44.5 µM.

Molecule `CC1C[C@@H](O/C=C2/C(=O)O[C@@H]3c4ccccc4C[C@H]23)OC1=O` (some centres undefined) has an IC50 (RAW264.7 [1]) of 64.6 µM.

For `CC1C[C@H](O/C=C2/C(=O)O[C@@H]3c4ccccc4C[C@H]23)OC1=O` (some centres undefined), the IC50 (RAW264.7 [1]) was 32.3 µM.

For `CC1C[C@H](O/C=C2/C(=O)O[C@H]3c4ccccc4C[C@@H]23)OC1=O` (some centres undefined), the IC50 (RAW264.7 [1]) was 60.5 µM.
